# Test results as given in article PMC5473336 (Journal of medicinal chemistry, 2016).
# “Also recorded” adds a separate entry of the source. Where two headings read alike, the source gives them in different places.
# Experiments:
# RAD51 [1] = molecular target: T1, RAD51 (Homo sapiens, UniProt Q06609); assay: Fluorescence polarization-based RAD51-DNA binding assay; settings: for ssDNA binding IC50: Stim: compound is a stimulator
# T1 sequence (Q06609 1-339): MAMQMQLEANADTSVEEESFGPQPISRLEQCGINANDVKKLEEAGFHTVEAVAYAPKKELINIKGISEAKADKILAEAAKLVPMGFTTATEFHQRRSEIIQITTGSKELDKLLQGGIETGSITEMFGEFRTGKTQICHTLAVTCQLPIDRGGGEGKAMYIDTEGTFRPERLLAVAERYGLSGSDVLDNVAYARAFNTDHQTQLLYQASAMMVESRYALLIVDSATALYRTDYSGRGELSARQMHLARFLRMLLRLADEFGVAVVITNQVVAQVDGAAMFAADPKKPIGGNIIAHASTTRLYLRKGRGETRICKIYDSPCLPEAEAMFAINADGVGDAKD
# 293-DR-GFP cells [2] = assay: DR-GFP assay of cellular HR activity; assay type: cell-based, human; settings: 24 h, relative to 1 and 8
# [3] = Stability on exposure to air; assay type: physicochemical; settings: room temperature; oxidizes to compound 8
# RAD51 [4] = molecular target: T1, RAD51; assay: Gel-based D-loop assay; assay type: biochemical
# 293-SA-GFP cells [5] = assay: Single-strand annealing; assay type: cell-based, human; settings: concentration range that inhibits HR, 24 h post-transfection
# Procedure, shortened: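 Cells electroporated in Opti-MEM with 37.5 μg/mL I-SceI plasmid (pCBASce) or empty pCAGGS vector at 325 V, 975 μF. Then seeded in complete DMEM + 0.5% DMSO with compound and grown out 24 h. Harvested into PBS with 1 μg/mL 7-AAD for flow cytometry, gating out dead/apoptotic cells by size, shape and 7-AAD. Read-out is the GFP-positive fraction of live cells; three replicates, standard error.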
# 293-DR-GFP cells [6] = assay: RAD51 cytological focus formation after irradiation; assay type: cell-based, human; settings: IR-induced, 8 h time course
# [7] = molecular target: T2, S. cerevisiae Rad51 and Rad52 proteins (Saccharomyces cerevisiae, UniProt P25454); assay: Gel-based D-loop assay with yeast recombinase; assay type: biochemical; settings: selectivity versus human RAD51
# T2 sequence (P25454 1-400): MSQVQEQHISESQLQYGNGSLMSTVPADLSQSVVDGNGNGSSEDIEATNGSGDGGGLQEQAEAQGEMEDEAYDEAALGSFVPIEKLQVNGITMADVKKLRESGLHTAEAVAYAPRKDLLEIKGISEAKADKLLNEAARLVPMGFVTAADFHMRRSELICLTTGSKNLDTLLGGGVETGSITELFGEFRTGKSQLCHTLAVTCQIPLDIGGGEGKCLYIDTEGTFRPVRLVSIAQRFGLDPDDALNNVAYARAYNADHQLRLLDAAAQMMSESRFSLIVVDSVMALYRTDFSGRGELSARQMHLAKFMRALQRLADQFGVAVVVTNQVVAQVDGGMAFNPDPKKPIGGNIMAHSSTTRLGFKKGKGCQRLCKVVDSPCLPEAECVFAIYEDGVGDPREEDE
# E. coli RecA protein = E. coli RecA protein (Escherichia coli, UniProt P0A7G6); assay: Gel-based D-loop assay with bacterial recombinase; assay type: biochemical; settings: selectivity versus human RAD51
# E. coli RecA protein, sequence (P0A7G6 whole entry): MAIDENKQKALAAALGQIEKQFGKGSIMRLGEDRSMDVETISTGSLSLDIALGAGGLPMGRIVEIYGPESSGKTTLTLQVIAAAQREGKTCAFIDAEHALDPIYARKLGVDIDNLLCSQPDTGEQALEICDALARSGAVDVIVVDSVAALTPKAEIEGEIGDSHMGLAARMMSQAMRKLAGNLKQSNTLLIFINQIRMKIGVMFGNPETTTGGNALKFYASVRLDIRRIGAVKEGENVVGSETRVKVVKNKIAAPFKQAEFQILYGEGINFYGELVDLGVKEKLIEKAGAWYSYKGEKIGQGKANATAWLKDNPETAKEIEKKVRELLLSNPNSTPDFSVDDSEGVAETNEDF
# [8] = system: U2OS, PC-3, and MCF-7 tumor cell lines; assay: Clonogenic survival assay after ionizing radiation; assay type: cell-based; settings: compound given immediately after irradiation, for the duration of outgrowth
# Procedure, shortened: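 X-ray irradiation at 1.5 Gy/min of subconfluent flask cultures, then trypsinized and seeded at 1000–1500 cells/well in complete medium with 0.5% DMSO plus compound at the indicated dose. Grown 7–11 days until colonies reached at least 50 cells, then fixed and stained in 6% glutaraldehyde + 0.5% crystal violet. Colonies counted automatically. PC-3 kept in DMEM:F12 (1:1), 10% FCS, penicillin/streptomycin.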
# 293-SA-GFP cells [9] = settings: previously demonstrated; cited from earlier work
Structure (SMILES),influence on RAD51-ssDNA binding (in words) (RAD51 [1]),ssDNA binding IC50 (RAD51 [1]),D-loop inhibitory activity (in words) (RAD51 [4]),also measured
"COc1ccc2c(c1)NC(c1ccc(N(C)C)cc1)c1cccn1-2 (racemic) [Compound 7, 4-(7-Methoxy-4,5-dihydropyrrolo[1,2-a][13]quinoxalin-4-yl)-N,N-dimethylaniline]",significant stimulatory activity,Stim,,"Emax (RAD51 [1]; read-out: ssDNA binding max effect, ↑ compound stimulates RAD51-ssDNA binding): 47 ± 33%; inhibitory activity in cell-based HR assay (in words) (293-DR-GFP cells [2]): comparable to that of 1 and 8; stability when exposed to air (in words) [3]: not stable"
"COc1ccc2c(c1)nc(-c1ccc(N(C)C)cc1)c1cccn12 [Compound 8, 4-(7-Methoxypyrrolo[1,2-a]quinoxalin-4-yl)-N,N-dimethylaniline]",,Stim,,
"CN(C)c1ccc(-c2nc3ccccc3n3cccc23)cc1 [Compound 9a, N,N-Dimethyl-4-(pyrrolo[1,2-a]quinoxalin-4-yl)aniline]",modest influence,Stim,allow for D-loop inhibition,
"O=[N+]([O-])c1cccc(-c2nc3ccccc3n3cccc23)c1 [Compound 9b, 4-(3-Nitrophenyl)pyrrolo[1,2-a]quinoxaline]",modest influence,,,
"Nc1cccc(-c2nc3ccccc3n3cccc23)c1 [Compound 9c, 3-(Pyrrolo[1,2-a]quinoxalin-4-yl)aniline]",,,decreased,
"Oc1ccc(-c2nc3ccccc3n3cccc23)cc1 [Compound 9d, 4-(Pyrrolo[1,2-a]quinoxalin-4-yl)phenol]",,,significantly decreased,
"FC(F)(F)Oc1ccc(-c2nc3ccccc3n3cccc23)cc1 [Compound 9e, 4-(4-(Trifluoromethoxy)phenyl)pyrrolo[1,2-a]quinoxaline]",,Stim,significantly decreased,
"O=[N+]([O-])c1ccc(-c2nc3ccccc3n3cccc23)cc1 [Compound 9f, 4-(4-Nitrophenyl)pyrrolo[1,2-a]quinoxaline]",,,significantly decreased,
"Nc1ccc(-c2nc3ccccc3n3cccc23)cc1 [Compound 9g, 4-(Pyrrolo[1,2-a]quinoxalin-4-yl)aniline]",,,allow for D-loop inhibition,
"CCNc1ccc(-c2nc3ccccc3n3cccc23)cc1 [Compound 9h, N-Ethyl-4-(pyrrolo[1,2-a]quinoxalin-4-yl)aniline]",almost no impact,,allow for D-loop inhibition,"effect on SSA activity (in words) (293-SA-GFP cells [5]): does not stimulate SSA; appearance of RAD51 subnuclear foci in response to DNA damage (in words) (293-DR-GFP cells [6]): does not inhibit; inhibition of D-loop activity of Saccharomyces cerevisiae Rad51 (in words) [7]: no significant inhibition; inhibition of D-loop activity of Escherichia coli RecA (in words) (E. coli RecA protein): no significant inhibition; sensitization of cancer cells to radiation, clonogenic survival (in words) [8]: significantly sensitizes"
"c1ccc2c(c1)nc(-c1ccc(N3CCCC3)cc1)c1cccn12 [Compound 9i, 4-(4-(Pyrrolidin-1-yl)phenyl)pyrrolo[1,2-a]quinoxaline]",modest influence,Stim,significantly decreased,
"c1ccc2c(c1)nc(-c1ccc(N3CCOCC3)cc1)c1cccn12 [Compound 9j, 4-(4-(Pyrrolo[1,2-a]quinoxalin-4-yl)phenyl)morpholine]",,,allow for D-loop inhibition,
"c1cncc(-c2nc3ccccc3n3cccc23)c1 [Compound 11a, 4-(Pyridin-3-yl)pyrrolo[1,2-a]quinoxaline]",,,moderate,
"c1ccc2c(c1)nc(-c1ccncc1)c1cccn12 [Compound 11b, 4-(Pyridin-4-yl)pyrrolo[1,2-a]quinoxaline]",,,moderate,
"C1=C(c2nc3ccccc3n3cccc23)CCCC1 [Compound 11c, 4-(Cyclohex-1-en-1-yl)pyrrolo[1,2-a]quinoxaline]",modest influence,Stim,weak,
"c1ccc2c(-c3nc4ccccc4n4cccc34)cccc2c1 [Compound 11d, 4-(Naphthalen-1-yl)pyrrolo[1,2-a]quinoxaline]",modest influence,Stim,weak,
"COc1ccc2c(c1)nc(-c1ccc(O)cc1)c1cccn12 [Compound 12a, 4-(7-Methoxypyrrolo[1,2-a]quinoxalin-4-yl)phenol]",relatively strong ssDNA binding inhibition,,,
"COc1ccc2c(c1)nc(-c1ccc([N+](=O)[O-])cc1)c1cccn12 [Compound 12b, 7-Methoxy-4-(4-nitrophenyl)pyrrolo[1,2-a]quinoxaline]",stimulators,Stim,,
"COc1ccc2c(c1)nc(-c1ccc(N)cc1)c1cccn12 [Compound 12c, 4-(7-Methoxypyrrolo[1,2-a]quinoxalin-4-yl)aniline]",only weakly influenced,,,
"Nc1ccc(-c2nc3cc(O)ccc3n3cccc23)cc1 [Compound 12f, 4-(4-Aminophenyl)pyrrolo[1,2-a]quinoxalin-7-ol]",modest effects,,,inhibitory activity in cell-based HR assay (in words) (293-DR-GFP cells [2]): comparable or slightly less inhibitory activity
"CN(C)c1ccc(-c2nc3cc(O)ccc3n3cccc23)cc1 [Compound 12g, 4-(4-(Dimethylamino)phenyl)pyrrolo[1,2-a]quinoxalin-7-ol]",only weakly influenced,Stim,,inhibitory activity in cell-based HR assay (in words) (293-DR-GFP cells [2]): comparable or slightly less inhibitory activity
"CN(C)c1ccc(-c2nc3cc(F)ccc3n3cccc23)cc1 [Compound 12j, 4-(7-Fluoropyrrolo[1,2-a]quinoxalin-4-yl)-N,N-dimethylaniline]",,Stim,nearly absent,
"CN(C)c1ccc(-c2nc3cc(F)c(F)cc3n3cccc23)cc1 [Compound 12m, 4-(7,8-Difluoropyrrolo[1,2-a]quinoxalin-4-yl)-N,N-dimethylaniline]",,Stim,nearly absent,
"COc1ccc2c(c1)nc(-c1cccnc1)c1cccn12 [Compound 13a, 7-Methoxy-4-(pyridin-3-yl)pyrrolo[1,2-a]quinoxaline]",,,slight improvement,
"Oc1ccc2c(c1)nc(-c1cccnc1)c1cccn12 [Compound 13b, 4-(Pyridin-3-yl)pyrrolo[1,2-a]quinoxalin-7-ol]",,,slight improvement,
"CCCOc1ccc2c(c1)nc(-c1ccc(N)cc1)c1cccn12 [Compound 15a, 4-(7-Propoxypyrrolo[1,2-a]quinoxalin-4-yl)aniline]",stimulators,Stim,,
"Nc1ccc(-c2nc3cc(OCCF)ccc3n3cccc23)cc1 [Compound 15b, 4-(7-(2-Fluoroethoxy)pyrrolo[1,2-a]quinoxalin-4-yl)aniline]",stimulators; also recorded: modest effects,Stim,,
"CN(C)c1ccc(-c2nc3cc(OC(C)(C)C(N)=O)ccc3n3cccc23)cc1 [Compound 16, 2-((4-(4-(Dimethylamino)phenyl)pyrrolo[1,2-a]quinoxalin-7-yl)-oxy)-2-methylpropanamide]",stimulators,Stim,,
O=C1C(Cl)=C(N2CCOCC2)C(=O)N1c1ccc(Cl)c(Cl)c1 [RI-1],,,,effect on SSA activity (in words) (293-SA-GFP cells [9]): elevated levels of SSA activity
